Source: article PMC11310207 (Scientific Reports, 2024)
Read-outs that look alike come from different tables or passages of the source. Ends that are not written are not given here. Peptide text beside a SMILES is read from it. * marks the point of attachment. 5FAM = O=C1OC2(c3ccc(O)cc3Oc3cc(O)ccc32)c2ccc(C(=O)*)cc21

Legend:
recombinant human Nln [1] = molecular target: T1, recombinant human Nln (Homo sapiens, UniProt Q9BYT8); details: read-out: Ki (published value); inhibition of Nln; cited from earlier work
T1 sequence (Q9BYT8 38-704): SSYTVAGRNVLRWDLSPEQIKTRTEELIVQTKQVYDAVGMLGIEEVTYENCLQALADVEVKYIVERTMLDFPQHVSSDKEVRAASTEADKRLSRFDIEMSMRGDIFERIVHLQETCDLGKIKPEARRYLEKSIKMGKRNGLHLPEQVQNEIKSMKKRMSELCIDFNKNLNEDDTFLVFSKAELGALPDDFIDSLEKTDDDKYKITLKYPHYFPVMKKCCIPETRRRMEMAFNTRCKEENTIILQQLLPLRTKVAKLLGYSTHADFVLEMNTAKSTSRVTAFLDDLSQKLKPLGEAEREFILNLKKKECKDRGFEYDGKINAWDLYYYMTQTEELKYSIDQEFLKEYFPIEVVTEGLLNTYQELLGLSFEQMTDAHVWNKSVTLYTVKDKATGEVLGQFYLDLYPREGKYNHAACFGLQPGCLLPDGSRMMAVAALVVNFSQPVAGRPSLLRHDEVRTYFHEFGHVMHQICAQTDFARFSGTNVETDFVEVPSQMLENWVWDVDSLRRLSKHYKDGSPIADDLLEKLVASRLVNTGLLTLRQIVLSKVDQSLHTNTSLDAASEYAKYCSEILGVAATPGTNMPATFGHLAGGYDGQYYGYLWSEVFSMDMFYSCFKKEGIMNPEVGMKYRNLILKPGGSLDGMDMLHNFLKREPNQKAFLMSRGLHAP

rNln E475A = rNln E475A (Rattus norvegicus, UniProt P42676, E498A); assay type: binding
rNln E475A, sequence (P42676 37-704 E498A): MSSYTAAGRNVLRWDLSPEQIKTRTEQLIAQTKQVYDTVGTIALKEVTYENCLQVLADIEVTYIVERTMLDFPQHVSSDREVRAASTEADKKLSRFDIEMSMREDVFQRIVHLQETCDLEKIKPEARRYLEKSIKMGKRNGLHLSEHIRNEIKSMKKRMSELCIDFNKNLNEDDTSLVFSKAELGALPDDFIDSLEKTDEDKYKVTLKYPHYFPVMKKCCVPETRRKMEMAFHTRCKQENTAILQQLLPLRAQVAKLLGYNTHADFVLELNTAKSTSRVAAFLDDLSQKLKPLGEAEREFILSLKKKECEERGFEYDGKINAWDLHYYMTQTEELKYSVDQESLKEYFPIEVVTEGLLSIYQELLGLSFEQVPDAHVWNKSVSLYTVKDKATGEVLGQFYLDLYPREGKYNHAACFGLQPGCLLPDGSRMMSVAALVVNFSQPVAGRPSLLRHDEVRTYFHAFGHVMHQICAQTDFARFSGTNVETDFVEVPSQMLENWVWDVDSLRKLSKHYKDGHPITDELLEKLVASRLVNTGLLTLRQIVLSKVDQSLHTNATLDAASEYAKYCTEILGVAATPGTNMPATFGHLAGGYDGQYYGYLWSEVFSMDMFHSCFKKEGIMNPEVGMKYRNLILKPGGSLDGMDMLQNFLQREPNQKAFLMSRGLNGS
Method in brief: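 Rat Nln (Met37–Ser704, E475A) with a C-terminal 6xHis tag, expressed in E. coli BL21(DE3) and purified by Ni-affinity and SEC. FAM-labelled Dyn A peptides (FAM replacing Tyr1; 18 nM final) were mixed with 0–50 µM Nln in aCSF (0.2 µM ZnSO4, pH 7.2) plus 0.01% Triton X-100. Polarization was read at 25 °C (ex 485/em 535 nm). ΔmP versus no-Nln was fitted to one-site binding with ligand depletion for KD.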

recombinant human Nln [2] = molecular target: T1, recombinant human Nln; experiment: Competition of Dyn A peptides with quenched fluorogenic Nln substrate; assay type: biochemical
Method in brief: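 N-terminally 6xHis-tagged human Nln (Ser38–Pro704) was incubated in aCSF at 37 °C with 15 µM quenched substrate Mca-Pro-Leu-Gly-Pro-D-Lys(DNP)-OH, ± Dyn A peptide at 0.1–100 µM. Fluorescence was recorded continuously for 20 min under initial-velocity conditions (<10% substrate consumed). V0 was expressed as % of the no-peptide control and fitted to three-parameter log(inhibitor)–response to give IC50. Ki was calculated by Cheng–Prusoff (Km 8 µM). n=4, duplicates.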

CC[C@H](C)[C@H](NC(=O)[C@H](CCCNC(=N)N)NC(=O)[C@H](CCCNC(=N)N)NC(=O)[C@H](CC(C)C)NC(=O)[C@H](Cc1ccccc1)NC(=O)CNC(=O)CNC(=O)[C@@H](N)Cc1ccc(O)cc1)C(=O)N[C@@H](CCCNC(=N)N)C(=O)N1CCC[C@H]1C(=O)N[C@@H](CCCCN)C(=O)N[C@@H](CC(C)C)C(=O)N[C@@H](CCCCN)C(=O)O [Dyn A (1–13)]
Ki (recombinant human Nln [1]): 1.19 µM

CC[C@H](C)[C@H](NC(=O)[C@H](CCCNC(=N)N)NC(=O)[C@H](CCCNC(=N)N)NC(=O)[C@H](CC(C)C)NC(=O)[C@H](Cc1ccccc1)NC(=O)CNC(=O)CNC(=O)c1ccc2c(c1)C(=O)OC21c2ccc(O)cc2Oc2cc(O)ccc21)C(=O)N[C@@H](CCCNC(=N)N)C(=O)N1CCC[C@H]1C(=O)N[C@@H](CCCCN)C(=O)N[C@@H](CC(C)C)C(=O)N[C@@H](CCCCN)C(=O)O [FAM-^2GGFLRRIRPKLK^13]
Kd (rNln E475A): 4.69 µM

CC[C@H](C)[C@H](NC(=O)[C@H](CCCNC(=N)N)NC(=O)[C@H](CCCNC(=N)N)NC(=O)[C@H](CC(C)C)NC(=O)[C@H](Cc1ccccc1)NC(=O)CNC(=O)CNC(=O)c1ccc2c(c1)C(=O)OC21c2ccc(O)cc2Oc2cc(O)ccc21)C(=O)N[C@@H](CCCNC(=N)N)C(=O)N1CCC[C@H]1C(=O)O [FAM-^2GGFLRRIRP^10] (5FAM-GGFLRRIRP-OH)
Kd (rNln E475A): 8.46 µM

YGGFLRRIR [Dyn A (1–9)]
Ki (recombinant human Nln [2]): ~6 µM

CC[C@H](C)[C@H](NC(=O)[C@H](CCCNC(=N)N)NC(=O)[C@H](CCCNC(=N)N)NC(=O)[C@H](CC(C)C)NC(=O)[C@H](Cc1ccccc1)NC(=O)CNC(=O)CNC(=O)c1ccc2c(c1)C(=O)OC21c2ccc(O)cc2Oc2cc(O)ccc21)C(=O)N[C@@H](CCCNC(=N)N)C(=O)N1CCC[C@H]1C(=O)N[C@@H](CCCCN)C(=O)N[C@@H](CC(C)C)C(=O)N[C@@H](CCCCN)C(=O)N[C@@H](Cc1c[nH]c2ccccc12)C(=O)N[C@@H](CC(=O)O)C(=O)N[C@@H](CC(N)=O)C(=O)N[C@@H](CCC(N)=O)C(=O)O [FAM-^2GGFLRRIRPKLKWDNQ^17]
Kd (rNln E475A): 3.26 µM

CC[C@H](C)[C@H](NC(=O)[C@H](CCCNC(=N)N)NC(=O)[C@H](CCCNC(=N)N)NC(=O)[C@H](CC(C)C)NC(=O)[C@H](Cc1ccccc1)NC(=O)CNC(=O)CNC(=O)[C@@H](N)Cc1ccc(O)cc1)C(=O)N[C@@H](CCCNC(=N)N)C(=O)N1CCC[C@H]1C(=O)N[C@@H](CCCCN)C(=O)N[C@@H](CC(C)C)C(=O)N[C@@H](CCCCN)C(=O)N[C@@H](Cc1c[nH]c2ccccc12)C(=O)N[C@@H](CC(=O)O)C(=O)N[C@@H](CC(N)=O)C(=O)N[C@@H](CCC(N)=O)C(=O)O [Dyn A (1–17)]
Ki (recombinant human Nln [2]): ~6 µM
